# Source: PubChem (The Scripps Research Institute Molecular Screening Center)
# TAAR1 antag – antagonists of human TAAR1; AID 624466; inhibition, % at 3 µM; CHO RD-HGA16 TAAR1, Fluo-8 calcium fluorescence, antagonist; 360,000 tested, 1.5% active;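 active means inhibition above a per-plate cutoff, the mean inhibition of test compounds on that plate plus 3 SD, cut at about 49% in these data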;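 further: 0% = DMSO plus EC80 beta-PEA response and 100% = DMSO alone without agonist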
# Target sequence (Q96RJ0 whole entry, looked up): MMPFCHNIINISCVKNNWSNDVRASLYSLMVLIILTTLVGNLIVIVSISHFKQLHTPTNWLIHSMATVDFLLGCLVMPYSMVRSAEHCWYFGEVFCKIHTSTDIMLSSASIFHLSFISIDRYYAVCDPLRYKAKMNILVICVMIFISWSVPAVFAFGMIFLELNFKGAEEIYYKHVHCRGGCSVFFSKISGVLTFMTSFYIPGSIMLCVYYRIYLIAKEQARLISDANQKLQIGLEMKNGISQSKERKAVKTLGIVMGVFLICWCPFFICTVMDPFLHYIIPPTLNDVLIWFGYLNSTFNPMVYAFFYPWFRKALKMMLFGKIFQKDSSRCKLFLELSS
#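 Test system – hTAAR1-expressing CHO RD-HGA16 cells, Gα16-coupled · Also added – β-PEA at EC80 concentration, post-compound challenge · Compound – 3 µM, single point · Incubation – dye loading 75 min at 37 °C, then 30 min room temperature · Measured by – Fluo-8 intracellular calcium dye fluorescence, real-time kinetic reads · Benchmarks – vehicle and agonist controls · Replicates – singlicate, one well per test compound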
# CHO parental Ca – counter-screen for OX1R antagonists: effect in parental CHO cells | parental CHO-K1, ATP-induced calcium, Fluo-8 fluorescence | 330,000 tested, 0.63% active | inhibition, % at 5.6 µM | AID 463079;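 active means inhibition above that plate's mean sample inhibition plus 3 SD, cut at about 26% in these data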;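 further: 0% = ATP-challenged DMSO wells and 100% = DMSO wells without ATP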
#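 Assay system – parental CHO cells · Reagent – ATP stimulus · Detection – intracellular calcium via Fluo-8 no-wash fluorescent dye · Evaluation – percent inhibition of ATP-evoked calcium rise, normalized to controls · Controls – ATP wells versus no-ATP DMSO wells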
# OX1R antag-1 – blocks the human orexin 1 receptor; 330,000 tested, 1.8% active; inhibition, % at 6.6 µM; OX1R-expressing cells, FRET antagonist read-out; AID 485270; O43613; in the data active means inhibition mostly above about 38%, no sharp cut-off; inactive means mostly below about 40%;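 further: 0% = agonist challenge alone and 100% = reference antagonist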
# GPR7 antagonist – blocks human GPR7 receptor signaling; P48145; GPR7-expressing cells, fluorescence antagonist assay; inhibition, % at 4.4 µM; 290,000 tested, 1.1% active; AID 1861; in the data active means inhibition above about 16%, passing the limit was not always enough;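 further: cells stimulated with the agonist NPW; 0% = agonist with vehicle and 100% = vehicle without agonist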
# Target sequence (P48145 whole entry, looked up): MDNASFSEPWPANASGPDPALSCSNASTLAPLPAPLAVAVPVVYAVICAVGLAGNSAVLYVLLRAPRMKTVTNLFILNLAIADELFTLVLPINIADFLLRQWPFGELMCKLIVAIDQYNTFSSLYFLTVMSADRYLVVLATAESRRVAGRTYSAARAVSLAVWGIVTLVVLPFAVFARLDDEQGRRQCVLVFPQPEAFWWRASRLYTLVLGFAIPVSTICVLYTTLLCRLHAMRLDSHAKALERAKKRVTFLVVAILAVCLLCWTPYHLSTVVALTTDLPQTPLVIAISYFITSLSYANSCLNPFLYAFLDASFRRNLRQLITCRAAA
# TAAR1 ag – agonists of human TAAR1 | CHO RD-HGA16 TAAR1, Fluo-8 calcium fluorescence; vehicle wells 0%, saturating PEA agonist 100% | activation, % at 3 µM | Q96RJ0 | 360,000 tested, 0.99% active;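 active means activation above the mean activation of all test compounds in the run plus 3 SD, cut at about 38% in these data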
#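 Test system: RD-HGA16 (CHO) cells co-expressing Gα16 and hTAAR1 | Doses: Single dose, 3 µM | Schedule: 17-24 h seeding, 75 min 37 °C dye, 30 min RT | Evaluation: % activation from peak over basal fluorescence ratio, DMSO-to-PEA scaled | Technique: Kinetic Fluo-8 calcium fluorescence | Benchmarks: Low control DMSO, high control PEA (EC100)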
# OX1R antag-2 – antagonists of human orexin 1 receptor | 330,000 tested, 0.43% active | CHO/OX1R cells, Fluo-8 calcium fluorescence, orexin A | inhibition, % at 5 µM;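 active means inhibition above its plate's threshold, mean inhibition of all tested compounds on the plate plus 3 SD, cut at about 37% in these data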;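 further: 0% = orexin A challenge wells and 100% = SB-334867-A antagonist wells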
# OX1R HTRF conf – OX1R (human) antagonism, HTRF confirmed; OX1R-expressing cells, HTRF antagonist assay; 1,800 tested, 49% active; inhibition, % at 6.6 µM; shares compounds with OX1R antag-1; in the data active means inhibition above about 55%;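 further: CHO cells expressing OX1R stimulated with orexin A at about EC80; 0% = agonist challenge alone and 100% = reference antagonist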
# CHO-K1 HTRF – signal in parental CHO-K1 cells, OX1R antagonist counter-screen; inhibition, % at 6.6 µM; 1,800 tested, 48% active; HTRF counterscreen; shares compounds with OX1R antag-1; in the data active means inhibition above about 17%;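 further: 0% = agonist challenge with vehicle and 100% = vehicle alone without agonist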
# Numbers without * were called inactive; · = no result shown; + = active, no number. Compounds with a hit are over-represented: about 4.6% of the library has one in this group of screens.
SMILES,TAAR1 antag,CHO parental Ca,OX1R antag-1,GPR7 antagonist,TAAR1 ag,OX1R antag-2,OX1R HTRF conf,CHO-K1 HTRF
O=C(c1ccc2c(c1)C(=O)N(CCCO)C2=O)c1ccc2c(c1)C(=O)N(CCCO)C2=O,43,-15,149*,-10,16,-16,56*,67*
CC(=O)Nc1ccc(C(=O)NNC(=O)c2cc([N+](=O)[O-])cc([N+](=O)[O-])c2)cc1,-7,-11,80*,-5,7,-3,49,73*
O=[N+]([O-])c1cccc(Nc2c([N+](=O)[O-])ccc3nonc23)c1,-17,-4,-9,-11,2,-10,·,·
O=c1c(-c2cc3ccccc3[nH]2)nc2ccccc2n1C(CCc1ccccc1)c1nc2ccccc2[nH]1 (configuration not stated),-7,·,·,·,2,·,·,·
COc1cc(Cl)c(NS(=O)(=O)c2cc3[nH]c(=O)c(=O)[nH]c3cc2C)c(OC)c1,-12,-12,10,1,1,-14,·,·
Cc1cc(/C=N/n2c(COc3ccccc3)nc3ccccc3c2=O)c(O)c([N+](=O)[O-])c1,41,-18,92*,-6,0,-18,37,12
COc1cc(C(=O)N2CCCN(c3nc4cc(C)ccc4cc3C#N)CC2)cc(OC)c1OC,4,-30,80*,·,8,24,86*,5
CC(=O)Nc1ccc(NC(=O)c2ccc(S(=O)(=O)N(C)c3ccccc3)cc2)cc1,23,-13,6,·,5,0,·,·
CCOC(=O)c1ccc(Nc2nc(-c3cccnc3)nc3ccccc23)cc1,56*,-9,78*,-13,12,-8,21,8
COc1ccc(NC(=O)Cn2c(=O)oc3cc(S(=O)(=O)N4CCCC4)ccc32)cc1,-13,9,2,-10,4,0,·,·
Cc1cccnc1NC(=O)c1ccc([N+](=O)[O-])o1,18,2,116*,-5,7,0,36,58*
O=C(COc1ccc2ccccc2c1)Nc1cccc2cccnc12,25,-23,81*,7,13,27,45,-1
CC(C)C[C@H]1CN(CCCC[C@H]2CNC(=O)C(=O)N2CC2CCCCC2)C(=O)C(=O)N1CCc1ccc(O)cc1,20,·,·,·,1,·,·,·
O=c1c2c(-c3ccc([N+](=O)[O-])cc3)csc2nc2n1CCC2,-4,-30,95*,-5,0,-3,40,48*
CC(=O)Nc1ccc(Sc2ccc([N+](=O)[O-])o2)cc1,-4,·,·,·,2,·,·,·
CC(CCCN1CCCC1)Nc1ccnc2cc(Cl)ccc12 (configuration not stated),-2,·,·,·,0,·,·,·
C[C@@H]1C=CCCO[C@]12C(=O)N(Cc1ccccc1C(F)(F)F)c1ccccc12,-12,·,·,·,0,·,·,·
O=C(CSc1ccccc1Cl)N1CCC(c2nc3ccccc3s2)CC1,20,-11,33,-8,13,-22,·,·
CC(C)CN1C(=O)CN(S(C)(=O)=O)CC1(C)C(=O)NC(C)C (configuration not stated),-5,·,·,·,1,·,·,·
COc1ccc(C(=O)NCC(=O)OCc2ccc([N+](=O)[O-])cc2)cc1,8,-7,19,-3,6,-19,·,·
COc1cccc(/C=C2\Oc3ccc(O)cc3C2=O)c1O,-27,-7,95*,8,3,25,93*,16
COC(=O)c1cc(C(=O)OCC(=O)NC2CCS(=O)(=O)C2)cc([N+](=O)[O-])c1 (configuration not stated),-21,-12,84*,-1,1,-14,43,47*
COc1ccc(-n2nc([N+](=O)[O-])c(=NC3CCN(Cc4ccccc4)CC3)n2O)cc1,4,-20,79*,-7,4,-37,61*,55*
COC(=O)c1ccccc1NC(=O)COc1ccc2c(c1)OCO2,3,-7,80*,9,-1,-54,63*,14
O=C(Nc1ccc2nc3ccccc3nc2c1)c1ccccc1,22,-10,86*,-4,10,27,93*,10
SMILES,TAAR1 antag,CHO parental Ca,OX1R antag-1,GPR7 antagonist,TAAR1 ag,OX1R antag-2,OX1R HTRF conf,CHO-K1 HTRF
O=C(NCCN1C(=O)S/C(=C\c2ccc(Cl)c([N+](=O)[O-])c2)C1=O)C1=COCCO1,27,-3,83*,·,11,-2,48,57*
O=C1c2ccccc2S(=O)(=O)c2cc(C(=O)N3CCCC3)ccc21,-17,-15,104*,·,3,-22,44,69*
Cc1cc2c(Nc3ccccc3)ncnc2s1,-3,-15,23,0,-3,-9,·,·
Cc1cc(C)cc(OCC(=O)N(C)CC(=O)Nc2ccc(N3CCOCC3)cc2)c1,-25,·,·,·,1,·,·,·
COc1ccc([C@@H]2CC=C(C(=O)O)[C@H](c3ccccc3)N2S(=O)(=O)c2ccccc2C)cc1,3,-25,78*,·,7,-29,55*,-3
CC(C)CC(N)c1csc(NC(=O)Nc2ccccc2C(C)(C)C)n1 (configuration not stated),1,·,·,·,24,·,·,·
CCCCCCCCN1C(=O)[C@@H](CC(=O)NCc2ccc(C)o2)C[C@@]2(C(=O)OC)C1=C[C@H](C1CCCC1)O[C@@H]2C,-33,·,·,·,-1,·,·,·
CCOC(=O)N1CCN(C(=O)CCc2ccc(S(=O)(=O)NC(C)(C)C)cc2)CC1,-14,·,·,11,0,·,·,·
Cn1cnc([N+](=O)[O-])c1Oc1cccc2ccccc12,-6,-9,85*,-1,-2,-8,26,5
COc1ccc(-c2ncn(CCC#N)c2[N+](=O)[O-])cc1,10,-9,85*,1,3,-2,40,42*
O=C(N/N=C/C(Cl)=C\c1ccccc1)c1cccs1,-7,2,87*,-4,0,15,62*,9
CCN(CC)C(=O)CSc1nnc2c3ccccc3n(C)c2n1,-8,-7,26,-5,3,-15,·,·
COCc1nnc(NC(=O)c2cc(C(=O)OC)cc([N+](=O)[O-])c2)s1,-3,-4,90*,-11,9,-8,42,46*
COc1ccc(C2CC(=O)C=C3c4ccc(OC)cc4CCC32)cc1 (configuration not stated),-10,·,·,·,5,·,·,·
Cc1nc(NC(=O)c2ccccc2)sc1-c1csc(N)n1,10,-17,96*,1,19,30,92*,15
N#CC(C#N)=Cc1c[nH]c(=O)c(C#N)c1Nc1ccccc1,-10,10,88*,·,2,4,44,62*
Cc1nc2c(ccc3nc(NC(=O)Cc4ccccc4)sc32)s1,-2,-18,77*,-7,-3,5,89*,3
